# NR1D1 modulator – modulates human Rev-erb alpha binding to DNA. P20393. Rev-erbα–FITC-DNA binding, fluorescence polarization, 90 min. activity, % at 10 µM. 370,000 compounds, 0.79% hits. AID 1259318;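 active means activity above about 14%, limit read from the data; passing the limit was not always enough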;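 further: 0% = DMSO wells with 35 nM protein and 100% = DMSO wells with 750 nM protein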
# TbMetRS inhib – Trypanosoma brucei MetRS inhibition | purified T. brucei MetRS, ATP depletion, Kinase-Glo luminescence | inhibition, % at 11.9 µM | 360,000 compounds, 0.4% hits | AID 624268;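 active means inhibition above a per-plate cutoff of the control wells' mean inhibition plus 3 SD, cut at about 5.5% in these data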;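 further: 0% = DMSO wells median and 100% = median of wells with control inhibitor compound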
#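 Material: parasite MetRS enzyme / Replication: singlicate, one well per compound / Signal: luminescence of leftover ATP / Schedule: 2 h aminoacylation at 25 °C after 15 min preincubation / Medium: HEPES-MgCl2-KCl buffer plus DTT, spermine, BSA, pyrophosphatase / Doses: 11.9 µM single point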
# PG9 Ab binder – binds the HIV-1 gp120 antibody PG9; 360,000 compounds, 0.43% hits; TR-FRET gp120-PG9 antibody binding; inhibition, % at 6.7 µM; AID 624416; in the data active means inhibition above about 8.5%
# Rin1 Abl inh – blocks binding of human Rin1 to Abl. inhibition, % at 7.35 µM. P00519+Q13671. 360,000 compounds, 0.4% hits. TR-FRET Rin1/Abl binding, biochemical. AID 588664; in the data active means inhibition above about 5%, passing the limit was not always enough
# Target sequence (P00519 whole entry, looked up): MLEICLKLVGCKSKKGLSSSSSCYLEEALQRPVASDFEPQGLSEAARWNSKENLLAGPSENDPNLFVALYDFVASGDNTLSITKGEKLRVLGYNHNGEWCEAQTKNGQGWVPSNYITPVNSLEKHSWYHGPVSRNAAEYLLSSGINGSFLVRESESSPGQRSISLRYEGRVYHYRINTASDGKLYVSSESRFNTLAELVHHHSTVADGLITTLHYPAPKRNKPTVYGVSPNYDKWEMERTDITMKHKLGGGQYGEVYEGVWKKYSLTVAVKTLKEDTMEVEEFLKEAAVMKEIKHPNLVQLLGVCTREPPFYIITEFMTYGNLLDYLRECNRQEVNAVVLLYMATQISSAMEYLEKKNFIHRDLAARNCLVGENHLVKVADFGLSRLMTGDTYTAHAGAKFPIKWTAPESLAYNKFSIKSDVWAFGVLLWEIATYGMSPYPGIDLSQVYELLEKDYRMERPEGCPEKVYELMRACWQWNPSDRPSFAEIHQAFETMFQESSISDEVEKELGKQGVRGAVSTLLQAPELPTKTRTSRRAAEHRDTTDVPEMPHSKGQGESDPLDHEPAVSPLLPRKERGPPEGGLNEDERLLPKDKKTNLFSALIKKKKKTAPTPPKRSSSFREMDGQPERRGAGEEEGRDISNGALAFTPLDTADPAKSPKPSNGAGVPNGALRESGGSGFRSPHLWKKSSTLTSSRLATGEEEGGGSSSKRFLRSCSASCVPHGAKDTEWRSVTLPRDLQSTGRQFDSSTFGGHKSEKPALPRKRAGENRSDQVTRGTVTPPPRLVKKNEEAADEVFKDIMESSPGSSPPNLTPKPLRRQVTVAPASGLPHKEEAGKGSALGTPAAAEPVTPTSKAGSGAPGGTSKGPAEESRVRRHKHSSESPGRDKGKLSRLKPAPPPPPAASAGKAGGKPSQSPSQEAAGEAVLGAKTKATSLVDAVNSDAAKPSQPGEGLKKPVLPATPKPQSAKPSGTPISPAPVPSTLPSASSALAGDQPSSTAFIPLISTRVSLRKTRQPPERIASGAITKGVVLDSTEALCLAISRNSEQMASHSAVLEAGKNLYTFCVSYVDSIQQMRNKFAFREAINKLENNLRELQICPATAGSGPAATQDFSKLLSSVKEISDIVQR
# Target sequence (Q13671 whole entry, looked up): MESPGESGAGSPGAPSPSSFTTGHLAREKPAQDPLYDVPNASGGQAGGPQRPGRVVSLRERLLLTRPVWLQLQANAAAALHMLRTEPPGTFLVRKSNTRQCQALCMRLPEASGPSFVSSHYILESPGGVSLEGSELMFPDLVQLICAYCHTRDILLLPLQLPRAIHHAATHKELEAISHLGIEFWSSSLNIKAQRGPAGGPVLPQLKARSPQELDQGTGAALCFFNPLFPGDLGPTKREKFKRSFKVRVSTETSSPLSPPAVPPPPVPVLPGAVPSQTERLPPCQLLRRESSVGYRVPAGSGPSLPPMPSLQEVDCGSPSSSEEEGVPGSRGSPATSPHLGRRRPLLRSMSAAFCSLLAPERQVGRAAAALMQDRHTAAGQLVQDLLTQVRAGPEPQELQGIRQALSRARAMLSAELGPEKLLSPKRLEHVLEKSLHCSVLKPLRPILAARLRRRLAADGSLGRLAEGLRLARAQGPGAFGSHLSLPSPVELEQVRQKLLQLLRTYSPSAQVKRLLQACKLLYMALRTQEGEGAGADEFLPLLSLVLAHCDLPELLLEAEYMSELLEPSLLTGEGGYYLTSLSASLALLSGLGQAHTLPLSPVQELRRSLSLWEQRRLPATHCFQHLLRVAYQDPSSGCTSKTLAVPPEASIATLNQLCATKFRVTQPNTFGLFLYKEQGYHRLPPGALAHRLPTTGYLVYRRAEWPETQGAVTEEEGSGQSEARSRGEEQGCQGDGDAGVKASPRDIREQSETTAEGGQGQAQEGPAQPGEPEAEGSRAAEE
# TbMetRS confirm – confirmation of Trypanosoma brucei MetRS inhibitors; shares compounds with TbMetRS inhib; T. brucei MetRS enzyme, luminescence (ATP depletion); inhibition, % at 11.9 µM; 1,400 compounds, 93% hits; in the data active means inhibition above about 7%
# Jurkat tox – Jurkat T cell cytotoxicity for MetRS hits; 1,400 compounds, 12% hits; Jurkat cells viability, ATP luminescence; inhibition, % at 8.3 µM; shares compounds with TbMetRS inhib; AID 624413; in the data active means inhibition above about 15%;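 further: 0% = vehicle and 100% = reference inhibitor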
# TbMetRS FP orth – inhibits T. brucei methionyl tRNA synthetase in orthogonal FP test; shares compounds with TbMetRS inhib; purified T. brucei MetRS, fluorescence polarization; inhibition, % at 11.9 µM; 1,400 compounds, 44% hits; in the data active means inhibition above about 17%;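 further: 0% = vehicle wells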
# Numbers without * were called inactive; nt = no result given. The list is not random: actives were taken first. Their share in the collection is about 1.8%.
SMILES,NR1D1 modulator,TbMetRS inhib,PG9 Ab binder,Rin1 Abl inh,TbMetRS confirm,Jurkat tox,TbMetRS FP orth
Cc1ccc(-c2cc(C(=O)NN=Cc3cc(Br)ccc3O)[nH]n2)cc1C,-2,nt,nt,nt,nt,nt,nt
Clc1ccc2nc(SCc3nnc(-c4ccccc4)o3)[nH]c2c1,-9,7.5*,4,-4,17*,6,7
CCCCOc1cccc(OCC(=O)Nc2nc3ccccc3[nH]2)c1,-1,36*,-1,-2,48*,1,14
Cc1ccc2nc(SCc3nnc(-c4ccccc4Br)o3)[nH]c2c1,3,7.8*,0,2,11*,5,7
CC(C)Cn1c(SCC(=O)N(C)C2CCS(=O)(=O)C2)nc2cc(Cl)ccc2c1=O (configuration not stated),4,1,-2,4,nt,nt,nt
COC(=O)c1cccc(Cn2ccc3ccc(-c4ccc5ccn(C(=O)c6ccccc6)c5c4)cc32)c1,17,nt,nt,nt,nt,nt,nt
Cc1ccc(NC2CCCN(C(=O)c3cc(C(C)C)nn3C)C2)cc1C (configuration not stated),-3,0,0,-3,nt,nt,nt
CS(=O)(=O)c1ccc(C(O)[C@H](CF)NC(=O)C(Cl)Cl)cc1 (some centres not stated),6,nt,nt,nt,nt,nt,nt
COc1cc(/C=N\Nc2nc3ccccc3[nH]2)cc(OC)c1OC,0,5,-10,0,nt,nt,nt
CC1(CN2CCCC2)CCC(NC(=O)C(c2ccccc2)c2ccccc2)C(C)(C)O1 (configuration not stated),-1,0,0,8,nt,nt,nt
Cc1ccc2[nH]c(=O)c(CN(Cc3cccs3)Cc3nnnn3Cc3ccccc3)cc2c1,4,9.1*,-1,-1,21*,5,14
O=Cc1ccc(-c2ccc([N+](=O)[O-])cc2Cl)o1,-3,6.5*,-1,-1,12*,-4,7
COc1ccccc1NC(=O)Cn1cc(C(=O)C(=O)N2CCOCC2)c2ccccc21,0,0,-1,-1,nt,nt,nt
COc1ccccc1N(C)S(=O)(=O)c1ccc(C(=O)Nc2ncc(C)s2)cc1,2,0,0,0,nt,nt,nt
Cc1ccc2nc(C3CCN(S(=O)(=O)c4ccc5ccccc5c4)CC3)[nH]c2c1,0,48*,0,2,69*,4,36*
COc1ccc(CN=C2NN=C(c3ccc(Cl)cc3)CS2)cc1,1,-1,-2,2,nt,nt,nt
O=C(c1ccc(-n2cncn2)c([N+](=O)[O-])c1)N1CCN(c2cccc(Cl)c2)CC1,-2,5.8*,0,-3,20*,5,6
CC(=O)NS(=O)(=O)c1ccc(NC(=O)c2ccccc2C(=O)O)cc1,3,nt,nt,nt,nt,nt,nt
C#CCN(C)CCCOc1ccc(Cl)cc1Cl,1,7.3*,0,-2,18*,6,3
Cc1cc(NC(=O)COC(=O)C2CC(=O)N(c3ccccc3)C2)no1 (configuration not stated),-4,-1,-1,-1,nt,nt,nt
N#Cc1ccc(Cn2ccc3ccc(-c4ccc5ccn(Cc6ccc(C#N)cc6)c5c4)cc32)cc1,1,nt,nt,nt,nt,nt,nt
CCc1cc2cc(C)ccc2nc1SCC(=O)NNC(=O)c1ccco1,-1,0,1,-1,nt,nt,nt
CN(CCc1nc2ccc(Cl)cc2[nH]1)Cc1nc(CC2CC2)no1,-3,42*,0,-1,62*,-1,28*
O=C(N1CCOCC1)N1CC[C@H]2[C@H](CCCN2Cc2cc(F)cc(F)c2)C1,-2,nt,nt,nt,nt,nt,nt
CO[C@@H]1CN(C)C(=O)c2cc(NC(=O)Nc3cc(F)ccc3F)ccc2OC[C@H](C)N(C(=O)c2cnccn2)C[C@@H]1C,-4,6.2*,-1,nt,14*,0,1
SMILES,NR1D1 modulator,TbMetRS inhib,PG9 Ab binder,Rin1 Abl inh,TbMetRS confirm,Jurkat tox,TbMetRS FP orth
Cc1ccc(C(=O)NCCc2nc3ccccc3[nH]2)cc1[N+](=O)[O-],5,77*,-1,1,78*,20*,59*
O=C(Nc1ccc(Cl)cc1)Nc1cc(S(=O)(=O)N2CCOCC2)ccc1N1CCCC1,-1,38*,-2,2,60*,-4,35*
COc1ccc(/C=N/Nc2nc3ccccc3[nH]2)cc1OC,-4,8.5*,-13,-5,12*,2,31*
COc1ccc(CSC(=S)NNc2ccccc2)cc1,-9,0,-2,0,nt,nt,nt
CCCOc1cccc(OCC(=O)Nc2nc3ccccc3[nH]2)c1,0,29*,-2,3,48*,9,20*
C=CCNc1ncnc2c1[nH]c1ccccc12,-5,21*,3,-2,35*,14,15
CCN(CC)C(=O)CC[C@H]1CC[C@]2(CCCN(S(C)(=O)=O)C2)O1,1,nt,nt,nt,nt,nt,nt
CCC(NC(=O)c1ccc2c(ccn2Cc2cccc(-c3ccccc3C(=O)O)c2)c1)c1ccccc1 (configuration not stated),1,nt,nt,nt,nt,nt,nt
NC1=NC(=O)/C(=C\c2ccc(-c3ccc(Cl)cc3)o2)S1,3,9.1*,-2,1,34*,22*,49*
Cc1cccc(NC(=O)Cn2c(/C=C/c3ccccc3)nc3ccccc32)c1,9,10*,0,-5,19*,0,10
Cc1cc(Br)ccc1OCCCCNCCO,-7,6.1*,-1,2,11*,5,5
CCCCOc1ccc(N(CC(=O)NCCOC)C(=O)CCC(=O)Nc2ccccn2)cc1,4,0,-1,2,nt,nt,nt
N#Cc1c(Cl)cccc1N1CCSCC1,-3,-1,-2,-1,nt,nt,nt
CCCC(=O)N1CCC1(C)C(=O)Nc1scc(C)c1C#N (configuration not stated),nt,0,nt,-1,nt,nt,nt
O=C(c1ccccc1)n1ccc2ccc(-c3ccc4ccn(C(=O)c5ccccc5)c4c3)cc21,-3,nt,nt,nt,nt,nt,nt
NS(=O)(=O)c1ccc(CCNC(=O)CCc2nc3sc4c(c3c(=O)[nH]2)CCCC4)cc1,-1,0,1,-1,nt,nt,nt
